The text below walks through data of ChEMBL document CHEMBL1137294, “Adenosine mimetics as inhibitors of NAD+-dependent histone deacetylases, from kinase to sirtuin inhibition” (J Med Chem, 2006).

As usually defined, the IC50 is the point on the concentration scale where inhibition reaches its midpoint. Broadly, the inhibition is the drop in the measured response relative to a control, in per cent.

The source made the active and inactive calls. The calls are words filed in the database; no cut-off is given here. A value given as a limit tells only on which side of the number the result lay.

For assay [1], the target named is T1, NAD-dependent protein deacetylase sirtuin-1 (Homo sapiens, UniProt Q96EB6).
T1 sequence (Q96EB6 whole entry): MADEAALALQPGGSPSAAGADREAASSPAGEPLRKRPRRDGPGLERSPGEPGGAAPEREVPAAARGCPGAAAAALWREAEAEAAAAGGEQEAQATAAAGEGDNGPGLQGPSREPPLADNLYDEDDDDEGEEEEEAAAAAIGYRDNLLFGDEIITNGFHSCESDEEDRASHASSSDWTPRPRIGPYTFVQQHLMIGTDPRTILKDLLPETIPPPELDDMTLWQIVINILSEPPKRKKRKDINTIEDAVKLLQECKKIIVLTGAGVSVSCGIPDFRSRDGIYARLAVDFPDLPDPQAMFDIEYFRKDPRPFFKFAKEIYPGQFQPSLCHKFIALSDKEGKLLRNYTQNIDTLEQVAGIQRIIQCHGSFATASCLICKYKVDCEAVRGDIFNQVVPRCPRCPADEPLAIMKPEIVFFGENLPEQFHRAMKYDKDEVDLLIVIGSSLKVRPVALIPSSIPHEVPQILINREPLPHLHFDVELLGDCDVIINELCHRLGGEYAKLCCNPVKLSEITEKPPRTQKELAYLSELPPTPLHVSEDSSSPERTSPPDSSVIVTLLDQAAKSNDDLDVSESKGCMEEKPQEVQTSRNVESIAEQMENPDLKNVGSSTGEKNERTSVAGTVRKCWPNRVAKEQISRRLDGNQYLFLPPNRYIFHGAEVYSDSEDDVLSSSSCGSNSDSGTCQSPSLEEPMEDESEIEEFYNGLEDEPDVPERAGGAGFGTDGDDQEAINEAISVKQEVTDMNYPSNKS
Put plainly: Inhibition of human SIRT1 by fluorescent deacetylase assay. The essentials: (§1)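 Homogeneous fluorescent deacetylase assay with recombinant SIRT1 or SIRT2 (SIRT2 full-length, N-terminal His6, expressed in E. coli BL21). Reaction held ZMAL substrate 10.5 µM and NAD+ 500 µM, run 4 h at 37 °C. Deacetylated product developed by tryptic digest; fluorescence read at ex 390/em 460 nm. Inhibition taken from remaining substrate versus no-inhibitor control. Run at least in duplicate, inhibitors added from DMSO stocks.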

Assay [2] has as its target T1, NAD-dependent protein deacetylase sirtuin-1. In words: Inhibition of human SIRT1. The essentials: (§2)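 Homogeneous fluorescent deacetylase assay with recombinant SIRT1 or SIRT2 (SIRT2 full-length, N-terminal His6, expressed in E. coli BL21). Inhibition taken from remaining substrate versus no-inhibitor control. Run at least in duplicate, inhibitors added from DMSO stocks.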

In assay [3] the target is T2, NAD-dependent protein deacetylase sirtuin-2 (Homo sapiens, UniProt Q8IXJ6).
T2 sequence (Q8IXJ6 whole entry): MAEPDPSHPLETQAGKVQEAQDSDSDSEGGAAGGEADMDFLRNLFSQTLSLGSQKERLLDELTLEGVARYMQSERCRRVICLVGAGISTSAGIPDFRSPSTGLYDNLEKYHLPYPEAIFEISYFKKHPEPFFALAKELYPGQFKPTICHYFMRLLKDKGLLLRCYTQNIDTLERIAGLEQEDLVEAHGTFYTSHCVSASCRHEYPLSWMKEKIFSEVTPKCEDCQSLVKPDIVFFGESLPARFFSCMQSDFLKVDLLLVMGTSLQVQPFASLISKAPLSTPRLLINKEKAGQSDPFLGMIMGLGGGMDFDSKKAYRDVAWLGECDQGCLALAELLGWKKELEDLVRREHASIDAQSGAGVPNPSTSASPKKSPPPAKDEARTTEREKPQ
Put plainly: Inhibition of human recombinant SIRT2. In a few lines:
as §2

For assay [4], the target named is T1, NAD-dependent protein deacetylase sirtuin-1. Put plainly: Inhibition of human SIRT1 by radioactive deacetylase assay. The essentials: (§3)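 Radioactive deacetylase assay with recombinant SIRT1 or SIRT2. Substrate was [3H]-acetylated histone H4 N-terminal peptide (residues 1-25). Released [3H]acetic acid quantified by scintillation counting.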
For assay [5], the target named is T2, NAD-dependent protein deacetylase sirtuin-2. In words: Inhibition of human recombinant SIRT2 by fluorescent deacetylase assay. The essentials:
as §2

Assay [6] has the same target. Put plainly: Inhibition of human recombinant SIRT2 by radioactive deacetylase assay. The essentials:
as §3

The target in assay [7] is T3, NAD-dependent protein deacetylase sirtuin-2 (Homo sapiens) (UniProt Q8IXJ6).
T3 sequence (whole entry): T2 sequence (Q8IXJ6 whole entry)
Put plainly: Inhibition of human recombinant SIRT2 at 12.5 uM. The essentials:
as §2

For assay [8], the target named is T4, NAD-dependent protein deacetylase sirtuin-1 (Homo sapiens) (UniProt Q96EB6).
T4 sequence (whole entry): T1 sequence (Q96EB6 whole entry)
In words: Inhibition of human SIRT1 at 50 uM. The essentials:
as §1

The target in assay [9] is T3, NAD-dependent protein deacetylase sirtuin-2 (Homo sapiens). Put plainly: Inhibition of human recombinant SIRT2 at 50 uM. In a few lines:
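N-terminally His6-tagged full-length human SIRT2, expressed in E. coli BL21. Homogeneous fluorescent deacetylase assay with ZMAL substrate (10.5 µM) and NAD+ (500 µM), 4 h at 37 °C. Inhibitor was added from DMSO stock. After stopping, a tryptic digest developed the fluorophore (ex 390/em 460 nm). Inhibition was taken from remaining substrate versus an uninhibited control, run at least in duplicate.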

Assay [10] shares this target. In words: Inhibition of SIRT2 in A549 cells assessed as ability to induce hyperacetylation of tubulin by Western blot analysis at 0.1 uM. In kind it is cell-based. In a few lines: (§4)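 A549 human lung carcinoma cells grown in DMEM with 10% FBS, penicillin-streptomycin and 2 mM L-glutamine. Plated 1 day before treatment, then exposed to compound for 6 h. Cells washed with PBS and lysed in buffer containing 400 nM TSA. Lysates run on 10% SDS-PAGE and western blotted for acetylated alpha-tubulin against total alpha-tubulin.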

Assay [11] shares this target. In words: Inhibition of SIRT2 in A549 cells assessed as ability to induce hyperacetylation of tubulin by Western blot analysis. It is filed as cell-based. In a few lines: as §4

On to `CN(C)CCCn1cc(C2=C(c3c[nH]c4ccccc34)C(=O)NC2=O)c2ccccc21` [GF-109203], for which the IC50 in [1] was above 50 µM; in assay [2], above 50 µM; in [3] it was 7.3 µM; in [4], 23 µM; in assay [5], 7.3 µM; in [6], 11.7 µM. In addition, the inhibition in assay [7] was above 60%.

With `O=Nc1c(-c2c(O)[nH]c3ccccc23)[nH]c2ccccc12`, the inhibition in [7] was above 60%. Consider `O=C1NC(=O)C2=C1c1cn(c3ccccc13)CC[C@@H](C1COC3(CCCCC3)O1)OCCn1cc2c2c(F)cccc21` (stereo partly specified), for which, in assay [8], the inhibition is 55.7%. Moreover, the IC50 in assay [3] is 20.8 µM. `Cn1c2ccccc2c2c3c(c4c5ccccc5n(CCC#N)c4c21)CNC3=O` [GO-6976]: the 50% inhibitory concentration (IC50) in assay [3] is above 100 µM. Regarding `CN[C@@H]1C[C@H]2O[C@@](C)([C@@H]1OC)n1c3ccccc3c3c4c(c5c6ccccc6n2c5c31)C(=O)NC4`, the outcome in [9] was inactive.

Take `COCc1cc(-c2c(COC)cc(O)c(O)c2O)c(O)c(O)c1O`: the inhibition in assay [7] is above 60%. Consider `COC(=O)/C=C/c1cc(O)ccc1O`, for which the inhibition in assay [7] was above 60%. Compound `NC(=O)c1cccnc1` displayed an inhibition in assay [8] of 10.6%. For `O=C1NC(=O)C(c2c[nH]c3cccc(F)c23)=C1c1cn(CCOC(CCO)C2COC3(CCCCC3)O2)c2ccccc12` (stereo unspecified), in assay [8], the inhibition stood at 71.9%. The IC50 in assay [3] was 2.5 µM. The corresponding values for `CN1CCCC1CCn1cc(C2=C(c3c[nH]c4ccccc34)C(=O)NC2=O)c2ccccc21` (stereo unspecified) are 58.2% and 8.3 µM. Turning to `Oc1cc(O)cc(/C=C/c2ccc(O)c(O)c2)c1`, the inhibition in assay [7] is above 60%. For `CN1C(=O)C(c2cn(CCCCCCCO)c3ccccc23)=C(c2cn(CCCCCCCO)c3ccccc23)C1=O`, the IC50 in assay [3] was above 100 µM. Take `CC(/C=C/C(=O)NO)=C\[C@@H](C)C(=O)c1ccc(N(C)C)cc1`: in assay [10], the outcome was Active. As for `O=C1NC(=O)C2=C1c1cn(c3ccccc13)CCOC(C(O)CO)CCn1cc2c2c(F)cccc21` (stereo unspecified), the outcome in assay [8] was inactive. For the same compound, the concentration for half-maximal inhibition (IC50) in assay [3] is above 50 µM. `CC(=O)c1c(O)c(C)c(O)c(Cc2c(O)c3c(c(C(=O)/C=C/c4ccccc4)c2O)OC(C)(C)C=C3)c1O`: the inhibition in assay [7] is above 60%. On to `O=C1NC(=O)C(c2c[nH]c3cccc(F)c23)=C1c1cn(CCOC(CCO)C(O)CO)c2ccccc12` (stereo unspecified), for which the inhibition in assay [8] worked out at 29.9%. For the same compound, the IC50 in [3] stood at 9.5 µM. `CCCCCCCn1cc(C2=C(c3cn(CCCCCCC)c4ccccc34)C(=O)N(C)C2=O)c2ccccc21`: the IC50 in assay [3] was above 100 µM. Still for that read-out and setting: in the case of `O=C1Cc2c([nH]c3ccc(Br)cc23)-c2ccccc2N1` [KENPAULLONE] it was above 100 µM. On to `CN(C)C[C@H]1OCCn2cc(c3ccccc32)C2=C(C(=O)NC2=O)c2cn(c3cccc(F)c23)C[C@H]1F`, for which the outcome in assay [8] was inactive. The IC50 in assay [3] is above 50 µM. Take `CN1C(=O)C(c2cn(Cc3ccccc3)c3ccccc23)=C(c2cn(Cc3ccccc3)c3ccccc23)C1=O`: the IC50 in assay [3] worked out at 78.3 µM. In the case of `C=CC(=O)c1ccc2ccccc2c1`, the inhibition in assay [7] was above 60%. `CN1C(=O)C(c2c[nH]c3ccccc23)=C(c2c[nH]c3ccccc23)C1=O`: the IC50 in [1] was above 50 µM; in [2], above 50 µM; in [3], 33 µM; in assay [4], 15.7 µM; in assay [5], 33 µM; in assay [6], 24.1 µM.

Turning to `ONC1=Nc2ccccc2-c2[nH]c3ccc(Br)cc3c2C1`, the inhibition in [9] came to 43.1%. Consider `O=C1Nc2ccc(I)cc2C1=Cc1cc(Br)c(O)c(Br)c1`, for which, in assay [7], the inhibition was above 60%.

In the case of `O=C1C(c2c[nH]c3ccccc23)=C(c2c[nH]c3ccccc23)C(=O)N1Cc1ccccc1`, the half-inhibitory concentration (IC50) in [3] came out at 40 µM.

With `O=C1NC(=O)C(c2c[nH]c3ccccc23)=C1c1c[nH]c2ccccc12` [RO-316233], in assay [8], the inhibition stood at 52.7%. The IC50 in assay [3] was 4.7 µM.

On to `O=C1Cc2c([nH]c3ccccc23)-c2ccccc2N1` [PAULLONE], for which the 50% inhibitory concentration (IC50) was 50 µM in assay [1] and 8 µM in assay [4]. In addition, the inhibition in assay [8] is 49.4%. Besides, the result in assay [11] was Active. In the case of `O=C(O)c1cc(NCc2cc(O)ccc2O)ccc1O`, the inhibition in assay [7] was above 60%. On to `O=C1NC(=O)C(c2cn(CCOC(CCO)C3COC4(CCCCC4)O3)c3ccccc23)=C1c1c[nH]c2ccccc12` (stereo unspecified), for which the inhibition in [8] was found to be 77.5%. For the same compound, in assay [3], the IC50 is 2.8 µM.
